Data set [1] in a line: Stability in pooled human liver microsomes assessed as compound remaining measured after 1 hr. In kind it is ADME, microsome. The note with it: read-out: Stability.
Data set [2] has as its system Mycobacterium tuberculosis. Briefly: Anti-tubercular activity against Mycobacterium tuberculosis infected in BALB/c mouse assessed as reduction in lung colony forming units at 100 mg/kg, po administered via gavage for 5 days each week for 3 weeks measured after 1 day post last dose relative to PA-824. The format is functional. In short, it runs like this: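 Mouse model of acute TB infection. Oral dosing at 100 mg/kg daily, 5 days per week, for 3 weeks. Read-out is fold reduction in lung CFU, expressed as a ratio to the fold CFU reduction from the reference nitroimidazole run alongside.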

The nature of data set [3]: Stability in CD-1 mouse liver microsomes assessed as compound remaining measured after 1 hr. The conditions noted are these: read-out: Stability. In kind it is ADME, microsome. A general note: Liver microsomes are vesicles of endoplasmic reticulum, rich in cytochrome P450 enzymes.
A short description of data set [4]: Solubility in water at pH 7 after 15 mins by HPLC method. In kind it is physicochemical. The conditions noted are these: for solubility at 0.25 h: water, pH 7. Summed up:
(§1)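 Solubility measured at 20 °C by HPLC, in water (pH 7) or 0.1 M HCl (pH 1).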

The test system of data set [5] is Vero. Nature of the data set: Cytotoxicity against African green monkey Vero cells after 72 hrs by MTS/PMS assay. In kind it is cell-based. The conditions noted are these: Chlorocebus sabaeus. In short, it runs like this:
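VERO mammalian cells exposed for 72 h. Cytotoxicity IC50 comes from a single test.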

Data set [6] can be described thus: Cytotoxicity against human MRC5 SV2 cells after 72 hrs by resazurin dye based fluorescence assay. The format is cell-based. The note with it: Homo sapiens, MRC-5 SV2, 72 h. Summed up:
(§2)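 IC50 for growth inhibition of L. infantum, T. cruzi and T. brucei parasites, or for cytotoxicity toward human lung fibroblasts (MRC-5). Values are means of two or more independent experiments.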

Data set [7] has as its system Mycobacterium tuberculosis. Nature of the data set: Anti-tubercular activity against Mycobacterium tuberculosis H37Rv ATCC 27294 after 10 days under hypoxic condition by low-oxygen recovery assay. In kind it is functional. In short, it runs like this: (§3)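 M. tuberculosis H37Rv MIC measured in two assays: aerobic growth by MABA and hypoxic exposure by LORA. Each value is the mean of ≥2 independent determinations.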

For data set [8], the system named is Leishmania infantum. Nature of the data set: Anti-parasitic activity against Leishmania infantum MHOM/MA(BE)/67 amastigotes infected in mouse primary peritoneal macrophages after 5 days by giemsa staining based microscopic method. The format is functional. The note with it: Leishmania infantum, MHOM/MA(BE)/67, 120 h. Summed up: as §2
The subject of data set [9] is Mycobacterium tuberculosis. Nature of the data set: Anti-tubercular activity against Mycobacterium tuberculosis H37Rv ATCC 27294 after 7 days under aerobic condition by microplate alamar blue assay. The format is functional. Summed up: as §3
A general note: The colour change of resazurin is a common sign of viable cells or microbes.

In data set [10] the test system is Trypanosoma brucei brucei. Nature of the data set: Anti-parasitic activity against Trypanosoma brucei brucei Squib-427 after 72 hrs by resazurin dye based fluorescence assay. In kind it is functional. The conditions noted are these: Trypanosoma brucei, Squib-427, 72 h. In short, it runs like this: as §2
Data set [11] relates to Trypanosoma cruzi. Briefly: Anti-parasitic activity against Trypanosoma cruzi Tulahuen CL2 infected in human MRC5 cells after 7 days by chlorophenol red […]-D-galactopyranoside dye based assay. In kind it is functional, cell-based. The conditions noted are these: Trypanosoma cruzi, Tulahuen CL2, MRC5, 168 h. In short, it runs like this:
as §2

The nature of data set [12]: Solubility in HCl at pH 1 after 15 mins by HPLC method. In kind it is physicochemical. Summed up: as §1
Setting [13] is: Mycobacterium tuberculosis, H37Rv ATCC 27294, 240 h, read-out: MIC.
The mark [14] stands for this setting: Mycobacterium tuberculosis, H37Rv ATCC 27294, 168 h, read-out: MIC.

In brackets after ≈: the same amount, converted by molar mass. Bounds are passed on as bounds.

For `C[C@]1(COc2ccc(N3CCC(Oc4ccc(OC(F)(F)F)cc4)CC3)cc2)Cn2cc([N+](=O)[O-])nc2O1`, the remaining at 1 h in [1] worked out at 71%; in [3], 87%. Further, the “fold change (FC)” value in data set [2] is on record as 68.
Turning to `O=[N+]([O-])c1cn2c(n1)OC[C@@H](COc1ccc(OC(F)(F)F)cc1)C2`, the remaining at 1 h in data set [1] was determined as 82%; in [3], 94%.
In general, solubility refers to the concentration that dissolves in the medium under given conditions. With `CC1(COc2ccc(-c3ccc(OC(F)(F)F)cc3)cc2)Cn2cc([N+](=O)[O-])nc2O1` (stereo not given), in [2], the “fold change (FC)” value was determined as 115. The solubility in data set [4] (buffer, pH 7, 0.25 h) is 0.41 µg/mL (≈ 0.942 µM).
As for `CC1(COCc2ccc(OC(F)(F)F)cc2)Cn2cc([N+](=O)[O-])nc2O1` (stereo not given), in data set [2], the “fold change (FC)” value is on record as 0.025. This molecule also gave a solubility at 0.25 h in data set [4] of 11 µg/mL (≈ 29.5 µM).
One may read the IC50 as the concentration that gives 50% inhibition. The term MIC denotes the least concentration at which growth counts as inhibited. `C[C@]1(COCc2ccc(OC(F)(F)F)cc2)Cn2cc([N+](=O)[O-])nc2S1`: the remaining at 1 h in data set [1] turned out to be 29%; in data set [3], 0%. Moreover, the IC50 is 24 µM in [5]; 43 µM in data set [6]; above 64 µM in [8]; above 64 µM in [10]; 0.57 µM in data set [11]. The MIC in data set [7] (setting [13]) worked out at 5.8 µM (≈ 2.26 µg/mL); in data set [9] (setting [14]) it was 0.2 µM (≈ 0.0779 µg/mL).
On to `CC1(COc2ccc(-c3ccc(OC(F)(F)F)cc3)cc2)Cn2cc([N+](=O)[O-])nc2S1` (stereo not given), for which the values for the remaining at 1 h in [1] and in [3] were 84% and 75%, respectively. Also, the “fold change (FC)” value in data set [2] is reported as 5.7. Moreover, the 50% inhibitory concentration (IC50) in [5] was above 128 µM; in [6] it was above 64 µM; in data set [8], 45 µM; in data set [10] it was above 64 µM; in data set [11], 0.085 µM. Further, the MIC in [7] (setting [13]) is above 128 µM; in data set [9] (setting [14]), 0.063 µM (≈ 0.0284 µg/mL). This molecule registered a solubility at 0.25 h in [4] of 0.25 µg/mL (≈ 0.554 µM).
For the molecule `CC1(COc2ccc(OC(F)(F)F)cc2)Cn2nc([N+](=O)[O-])nc2S1(=O)=O` (stereo not given), the 50% inhibitory concentration (IC50) in data set [5] amounted to 46 µM; in [6], 0.42 µM; in data set [8], 1.3 µM; in [10], 2.1 µM; in [11] it was 1.3 µM. Moreover, the values for the MIC in data set [7] (setting [13]) and in [9] (setting [14]) were 27 µM (≈ 11 µg/mL) and 2.2 µM (≈ 0.898 µg/mL), respectively.
Turning to `CC1(COc2ccc(OC(F)(F)F)cc2)Cn2nc(Br)nc2S1` (stereo not given), the IC50 in [5] is 89 µM; in data set [6], 42 µM; in data set [8], above 64 µM; in data set [10], 34 µM; in data set [11] it was 6.2 µM. Moreover, the MIC in data set [7] (setting [13]) was above 128 µM; in data set [9] (setting [14]), 24 µM (≈ 9.85 µg/mL).
Take `CC1(COc2ccc(OC(F)(F)F)cc2)Cn2nc([N+](=O)[O-])nc2[S+]1[O-]` (stereo not given): the IC50 came to 98 µM in data set [5]; 0.74 µM in data set [6]; 0.9 µM in data set [8]; 3 µM in [10]; 1.2 µM in data set [11]. Also, the MIC in data set [7] (setting [13]) came out at 90 µM (≈ 35.3 µg/mL); in data set [9] (setting [14]) it was 9.3 µM (≈ 3.65 µg/mL).
Consider `CC1(COCc2ccc(OC(F)(F)F)cc2)Cn2cc([N+](=O)[O-])nc2S1` (stereo not given), for which the IC50 in data set [6] was above 64 µM; in data set [8], 57 µM; in [10] it was 56 µM; in [11], 0.67 µM. For the same molecule, the MIC in data set [7] (setting [13]) turned out to be 7.9 µM (≈ 3.08 µg/mL); in data set [9] (setting [14]), 0.24 µM (≈ 0.0934 µg/mL). In [4], this molecule had a solubility at 0.25 h of 2.4 µg/mL (≈ 6.16 µM).
`CC1(COc2ccc(N3CCC(Oc4ccc(OC(F)(F)F)cc4)CC3)cc2)Cn2cc([N+](=O)[O-])nc2S1` (stereo not given): the IC50 in data set [5] was above 128 µM; in data set [6], above 64 µM; in data set [8] it was 53 µM; in [10] it was 59 µM; in data set [11], 0.055 µM. The results for the MIC in data set [7] (setting [13]) and in data set [9] (setting [14]) were 71 µM (≈ 39.1 µg/mL) and 0.073 µM (≈ 0.0402 µg/mL), respectively. For the same molecule, the solubility at 0.25 h in [4] was 0.18 µg/mL (≈ 0.327 µM); in data set [12], 13 µg/mL (≈ 23.6 µM).
In the case of `CC1(COc2ccc(-c3ccc(C(F)(F)F)cc3)cc2)Cn2cc([N+](=O)[O-])nc2S1` (stereo not given), the IC50 in [5] was above 128 µM; in data set [6] it was above 64 µM; in [8], above 64 µM; in data set [10] it was 52 µM; in [11], 0.035 µM. Besides, the figures for the MIC in data set [7] (setting [13]) and in [9] (setting [14]) were 46 µM (≈ 20 µg/mL) and 0.12 µM (≈ 0.0523 µg/mL), respectively.
As to `CC1(COc2ccc(OC(F)(F)F)cc2)Cn2cc([N+](=O)[O-])nc2[S+]1[O-]` (stereo in doubt; 37), the IC50 in data set [5] was above 128 µM; in [6], above 64 µM; in [8], above 64 µM; in data set [10], above 64 µM; in [11] it was 2.3 µM. The MIC in data set [7] and in data set [9] was above 128 µM throughout.

The values are drawn from ChEMBL document CHEMBL4028840, “6-Nitro-2,3-dihydroimidazo[2,1-b][1,3]thiazoles: Facile synthesis and comparative appraisal against tuberculosis and neglected tropical diseases” (Bioorg Med Chem Lett, 2017).
